Experimental data from paper PMC6358270 (Toxicological Sciences, 2018).
“Also recorded” adds a separate entry of the source. Like-named read-outs stand apart in the source and are kept apart here.

How the values were obtained:
[1] = tested on: primary human hepatocytes; conditions: ref Wolenski et al., 2017; cited from earlier work
[2] = tested on: HepG2 cells; conditions: ref Otieno et al., 2018, cited from earlier work; for effect on OCR / basal respiration: HepG2 cells
[3] = ref Wolenski et al., 2017; cited from earlier work
[4] = target: human BSEP ABC transporter (Homo sapiens, UniProt O95342); assay: BSEP vesicular transport inhibition Ki determination assay; format: biochemical
In short: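 Inside-out membrane vesicles expressing BSEP. Transporter-specific taurocholate accumulation was measured across a range of test compound concentrations.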

[5] = tested on: HepG2 cells; assay: In vitro ROS assay; format: cell-based, human; conditions: nominal media concentrations up to 200 μM, 1 h or 24 h
[6] = target: T1, human NTCP (Homo sapiens, UniProt Q14973); assay: NTCP uptake transporter inhibition Ki determination in CHO cells; format: cell-based; conditions: based on alpha >> 1, increasing Km, nearly constant Vmax
T1 sequence (Q14973 1-349): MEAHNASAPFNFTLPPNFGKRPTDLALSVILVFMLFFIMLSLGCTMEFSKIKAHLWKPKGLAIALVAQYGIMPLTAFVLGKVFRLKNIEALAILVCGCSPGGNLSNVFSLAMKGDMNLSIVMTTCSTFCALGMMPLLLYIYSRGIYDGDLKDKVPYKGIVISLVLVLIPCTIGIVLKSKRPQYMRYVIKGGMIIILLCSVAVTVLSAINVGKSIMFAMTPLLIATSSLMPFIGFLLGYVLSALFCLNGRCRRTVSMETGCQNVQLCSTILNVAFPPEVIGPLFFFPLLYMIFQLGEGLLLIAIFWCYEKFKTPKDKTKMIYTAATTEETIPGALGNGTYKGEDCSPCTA

[7] = tested on: TAK-875-treated patients; conditions: cited from earlier work; for patients with ALT elevations > 3× ULN: clinical
[8] = rat; ref unpublished data; cited from earlier work
[9] = tested on: patients with T2D; conditions: Phase II clinical trials, ref Kaku et al., 2015; cited from earlier work

Chain of human BSEP ABC transporter (O95342 whole entry): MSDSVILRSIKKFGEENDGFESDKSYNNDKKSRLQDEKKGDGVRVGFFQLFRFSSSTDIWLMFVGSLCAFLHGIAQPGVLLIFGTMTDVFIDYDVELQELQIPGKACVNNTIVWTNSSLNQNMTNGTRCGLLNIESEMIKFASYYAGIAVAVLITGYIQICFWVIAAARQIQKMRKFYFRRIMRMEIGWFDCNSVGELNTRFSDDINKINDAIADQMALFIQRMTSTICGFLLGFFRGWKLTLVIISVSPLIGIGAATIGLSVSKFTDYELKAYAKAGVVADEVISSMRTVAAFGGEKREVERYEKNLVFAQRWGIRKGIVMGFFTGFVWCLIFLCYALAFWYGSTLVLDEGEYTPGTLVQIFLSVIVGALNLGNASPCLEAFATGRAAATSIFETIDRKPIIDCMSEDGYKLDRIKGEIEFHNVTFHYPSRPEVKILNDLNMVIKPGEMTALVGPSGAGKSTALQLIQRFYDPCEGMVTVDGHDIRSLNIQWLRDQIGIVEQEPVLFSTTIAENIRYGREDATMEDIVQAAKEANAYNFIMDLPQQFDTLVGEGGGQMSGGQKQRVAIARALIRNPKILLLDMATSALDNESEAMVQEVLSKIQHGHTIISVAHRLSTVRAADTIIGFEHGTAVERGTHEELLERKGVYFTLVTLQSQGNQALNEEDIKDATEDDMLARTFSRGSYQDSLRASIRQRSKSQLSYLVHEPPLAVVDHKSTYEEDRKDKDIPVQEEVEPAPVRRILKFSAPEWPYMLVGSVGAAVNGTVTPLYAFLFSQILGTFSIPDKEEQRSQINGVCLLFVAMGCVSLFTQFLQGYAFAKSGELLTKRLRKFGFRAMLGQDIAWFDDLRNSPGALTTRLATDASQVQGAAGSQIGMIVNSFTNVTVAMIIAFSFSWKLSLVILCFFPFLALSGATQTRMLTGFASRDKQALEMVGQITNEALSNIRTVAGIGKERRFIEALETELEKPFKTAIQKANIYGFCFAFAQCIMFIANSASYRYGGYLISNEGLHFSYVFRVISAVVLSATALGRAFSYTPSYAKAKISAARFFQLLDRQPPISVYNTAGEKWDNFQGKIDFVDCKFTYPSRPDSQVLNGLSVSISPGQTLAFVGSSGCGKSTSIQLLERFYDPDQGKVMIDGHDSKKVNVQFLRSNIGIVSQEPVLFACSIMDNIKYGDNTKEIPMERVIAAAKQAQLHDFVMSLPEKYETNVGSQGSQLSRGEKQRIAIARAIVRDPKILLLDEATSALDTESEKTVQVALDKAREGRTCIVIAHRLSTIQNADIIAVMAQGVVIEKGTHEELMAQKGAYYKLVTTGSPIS

Row | Structure (SMILES) | effect on oxygen consumption rate (OCR) [1] | effect on OCR / basal respiration [2] | effects on mitochondria [2] | compound-induced oxidative stress [3] | Ki [4] [µM] | mode of BSEP inhibition ([4]; based on alpha value, Km and Vmax trends) | BSEP alpha constant for inhibition ([4]; mixed-type inhibition model) | ROS production / oxidative stress (DHE fluorescence) [5] | mode of NTCP inhibition [6] | cases of serious liver injury, incidence ([7]; clinical trials, ref Marcinak et al., 2018) [%] | patients with ALT elevations > 3× ULN ([7]; daily doses of 200 mg, ref unpublished data) [%] | patients with ALT elevations > 3× ULN ([7]; daily doses ranging from 25 to 50 mg, ref Marcinak et al., 2018) [%] | cases of serious liver injury ([7]; in 9139 TAK-875-treated patients, ref Marcinak et al., 2018) [cases] | concentration in liver versus plasma [8] | effect on blood glucose levels and HbA1c [9]
1 | Cc1cc(OCCCS(C)(=O)=O)cc(C)c1-c1cccc(COc2ccc3c(c2)OC[C@H]3CC(=O)O[C@@H]2O[C@H](C(=O)O)[C@@H](O)[C@H](O)[C@H]2O)c1 [TAK-875-Glu] | reduce the oxygen consumption rate (OCR) in a dose-dependent manner | no effect on basal respiration | negligible effects on mitochondria | no evidence of compound-induced oxidative stress was detected; also recorded: not found to be inducers of oxidative stress | – | – | – | – | – | – | – | – | – | – | –
2 | Cc1cc(OCCCS(C)(=O)=O)cc(C)c1-c1cccc(COc2ccc3c(c2)OC[C@H]3CC(=O)O)c1 [TAK-875, fasiglifam] | reduce the oxygen consumption rate (OCR) in a dose-dependent manner | dose-dependent reduction in OCR | – | no evidence of compound-induced oxidative stress was detected; also recorded: not found to be inducers of oxidative stress | 17.2 | mixed | 2.172 | not observed | competitive | 0.03 | 4.0 | 2.8 | 3 | roughly equivalent | lowered blood glucose levels and glycated hemoglobin (HbA1c)
